Data as given in ChEMBL document CHEMBL4725483, “Simultaneous Inhibition of SIRT2 Deacetylase and Defatty-Acylase Activities via a PROTAC Strategy” (ACS Med Chem Lett, 2020).
Active and inactive are the calls of the source. No cut-off for these calls is given here.

Assays:
[1] = target: T1, Protein cereblon/NAD-dependent protein deacetylase sirtuin-2 (Homo sapiens) (UniProt Q8IXJ6+Q96SW2); test: Protac activity at CRBN/SIRT2 in human MCF7 cells assessed as inhibition of SIRT2 deacetylation by measuring increase in acetylated-alpha tubulin level at 10 uM measured after 12 hrs by DAPI staining based immunofluorescence microscopic analysis; type: cell-based
T1 sequence (Q8IXJ6 whole entry, looked up): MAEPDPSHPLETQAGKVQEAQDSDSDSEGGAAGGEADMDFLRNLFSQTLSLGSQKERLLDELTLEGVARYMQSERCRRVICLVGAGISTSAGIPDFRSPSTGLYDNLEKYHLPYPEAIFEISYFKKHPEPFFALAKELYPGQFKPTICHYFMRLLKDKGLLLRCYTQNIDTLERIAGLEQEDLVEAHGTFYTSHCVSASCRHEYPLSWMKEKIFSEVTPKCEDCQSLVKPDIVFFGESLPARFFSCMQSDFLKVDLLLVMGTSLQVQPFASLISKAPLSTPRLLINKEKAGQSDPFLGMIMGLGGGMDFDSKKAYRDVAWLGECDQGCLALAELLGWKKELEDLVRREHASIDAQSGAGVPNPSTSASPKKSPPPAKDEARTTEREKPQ
T1 sequence (Q96SW2 whole entry, looked up): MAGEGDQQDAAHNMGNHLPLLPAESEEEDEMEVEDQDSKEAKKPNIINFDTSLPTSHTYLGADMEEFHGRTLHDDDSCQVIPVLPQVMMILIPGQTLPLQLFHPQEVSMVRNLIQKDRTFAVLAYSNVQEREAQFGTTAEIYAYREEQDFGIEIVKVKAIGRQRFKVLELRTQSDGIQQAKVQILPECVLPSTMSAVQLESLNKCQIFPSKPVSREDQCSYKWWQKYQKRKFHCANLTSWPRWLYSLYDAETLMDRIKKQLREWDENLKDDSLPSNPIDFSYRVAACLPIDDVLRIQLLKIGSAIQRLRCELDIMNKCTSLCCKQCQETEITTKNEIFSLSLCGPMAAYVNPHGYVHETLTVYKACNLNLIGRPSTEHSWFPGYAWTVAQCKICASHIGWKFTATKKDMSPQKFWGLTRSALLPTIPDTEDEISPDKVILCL
How it was run: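 MCF7 cells treated for 12 h with 5 or 10 μM, DMSO as control. Acetyl-α-tubulin (K40) was imaged by immunofluorescence, and fluorescence intensity was quantified and normalized to vehicle.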

[2] = target: T1, Protein cereblon/NAD-dependent protein deacetylase sirtuin-2 (Homo sapiens); test: Protac activity at CRBN/SIRT2 in human MCF7 cells assessed as SIRT2 degradation at 50 uM after 48 hrs by immunoblot analysis; type: cell-based
How it was run: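 MCF7 cells given a range of concentrations below and above 5 μM (0.5 to 50 μM) for 48 h; SIRT2 measured by immunoblot against vehicle-treated cells.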

[3] = target: Protein cereblon/NAD-dependent protein deacylase sirtuin-6 (Homo sapiens) (UniProt Q8N6T7+Q96SW2); test: Protac activity at CRBN/SIRT6 in human HEK293T cells assessed as abundance ratio at 5 uM incubated for 16 hrs by TMT global proteomics assay relative to DMSO; type: cell-based; settings: HEK-293T
Chain of Protein cereblon/NAD-dependent protein deacylase sirtuin-6 (Homo sapiens) (Q8N6T7 2-355 limits assumed): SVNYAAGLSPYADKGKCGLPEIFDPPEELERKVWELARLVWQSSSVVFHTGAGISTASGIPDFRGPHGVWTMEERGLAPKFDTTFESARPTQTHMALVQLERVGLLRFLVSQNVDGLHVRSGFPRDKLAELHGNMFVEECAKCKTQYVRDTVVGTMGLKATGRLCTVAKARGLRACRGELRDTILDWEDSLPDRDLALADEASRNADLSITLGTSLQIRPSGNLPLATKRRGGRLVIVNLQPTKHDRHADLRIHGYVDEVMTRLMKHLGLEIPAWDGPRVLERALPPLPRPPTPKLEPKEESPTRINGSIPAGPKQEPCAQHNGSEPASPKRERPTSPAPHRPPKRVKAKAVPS
Chain of Protein cereblon/NAD-dependent protein deacylase sirtuin-6 (Homo sapiens) (Q96SW2 whole entry partner): as the sequence (Q96SW2 whole entry, looked up) above
How it was run: (§1)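 HEK 293T cells were treated for 16 h. Global proteome was quantified by Tandem Mass Tag labelling. The abundance ratio of each sirtuin was taken against DMSO-treated cells.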

[4] = target: T1, Protein cereblon/NAD-dependent protein deacetylase sirtuin-2 (Homo sapiens); test: Protac activity at CRBN/SIRT2 in human MCF7 cells assessed as SIRT2 degradation at 5 uM preincubated with proteasome inhibitior MG132 for 2 hrs followed by compound addition measured after 16 hrs by immunoblot analysis; type: cell-based
How it was run: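 Proteasome dependence: MCF7 cells pretreated 2 h with 5 μM MG132, then cotreated with 5 μM compound plus 5 μM MG132 for 16 h more; SIRT2 detected by immunoblot.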

[5] = target: T1, Protein cereblon/NAD-dependent protein deacetylase sirtuin-2 (Homo sapiens); test: Protac activity at CRBN/SIRT2 in human MDA-MB-468 cells assessed as SIRT2 degradation after 48 hrs by immunoblot analysis; type: cell-based
How it was run: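 In MDA-MB-231 and MDA-MB-468 cells, SIRT2 was assessed by immunoblot after compound treatment.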

MDA-MB-231 = test: Cytotoxicity against human MDA-MB-231 cells assessed as reduction in cell viability after 72 hrs; type: functional, cell-based
How it was run: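 Cells incubated with compound or thalidomide for 72 h; cell viability read out at the end of exposure.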

[6] = target: Protein cereblon/NAD-dependent protein deacylase sirtuin-5, mitochondrial (Homo sapiens) (UniProt Q9NXA8+Q96SW2); test: Protac activity at CRBN/SIRT5 in human HEK293T cells assessed as abundance ratio at 5 uM incubated for 16 hrs by TMT global proteomics assay relative to DMSO; type: cell-based; settings: HEK-293T; how it was run: as §1
Chain of Protein cereblon/NAD-dependent protein deacylase sirtuin-5, mitochondrial (Homo sapiens) (Q96SW2 whole entry, looked up): as above
Chain of Protein cereblon/NAD-dependent protein deacylase sirtuin-5, mitochondrial (Homo sapiens) (Q9NXA8 whole entry, looked up): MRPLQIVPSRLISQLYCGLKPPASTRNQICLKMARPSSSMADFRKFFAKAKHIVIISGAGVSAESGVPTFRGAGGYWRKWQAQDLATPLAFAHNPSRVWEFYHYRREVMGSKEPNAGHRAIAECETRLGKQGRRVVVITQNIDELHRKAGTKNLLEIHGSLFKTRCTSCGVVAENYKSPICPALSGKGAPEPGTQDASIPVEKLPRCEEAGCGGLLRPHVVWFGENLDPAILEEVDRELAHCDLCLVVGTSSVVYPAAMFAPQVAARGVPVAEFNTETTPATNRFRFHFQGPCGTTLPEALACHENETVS

Which results are given for `CCCCCCCCCCCCCC(=S)NCCCC[C@H](NC(=O)CCOCCOCCOCCOCCNc1cccc2c1C(=O)N(C1CCC(=O)NC1=O)C2=O)C(=O)Nc1ccccc1` (some centres not stated)?
Activity [1]: Active; Activity [2]: inactive; Activity [3]: inactive; Activity [4]: inactive; Activity [5]: Active; Activity (MDA-MB-231): Active; Activity [6]: inactive
